Converted amounts (≈) assume the structure as drawn.

Test [1] relates to Pseudomonas aeruginosa. Kind of test: Antimicrobial activity against Pseudomonas aeruginosa PAO1 after 18 hrs by agar dilution method. It counts as functional. An outline of the steps: (§1)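 MICs by agar dilution following CLSI guidelines; plates incubated 18 h at 37°C.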
Test [2] has as its system Pseudomonas aeruginosa. Kind of test: Antimicrobial activity against wild-type Pseudomonas aeruginosa GP4 after 18 hrs by agar dilution method. The class given is functional. In a few lines:
as §1
(In general: Agar dilution tests growth on a series of plates holding different concentrations.)

In test [3] the test system is Pseudomonas aeruginosa. Put plainly: Antimicrobial activity against Pseudomonas aeruginosa PAO1 KTL harboring oprD gene after 18 hrs by agar dilution method. The class given is functional. In a few lines: (§2)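 Carbapenem-resistant mutants were isolated on carbapenem-containing AB3 agar after 10^6-fold dilution and broth culture, with or without ciprofloxacin or ofloxacin. Randomly picked colonies were checked for MIC by agar dilution following CLSI guidelines, with 18 h incubation at 37°C. PAO1KTL and PAO1KTS came from meropenem selection without fluoroquinolone.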

Test [4] concerns Pseudomonas aeruginosa. Put plainly: Antimicrobial activity against Pseudomonas aeruginosa PAO1 KTL1 harboring oprD, mexAB-oprM gene after 18 hrs by agar dilution method. The class given is functional.
Test [5] has as its system Pseudomonas aeruginosa. Put plainly: Antimicrobial activity against Pseudomonas aeruginosa PAO1 SO20 harboring mexAB-oprM gene after 18 hrs by agar dilution method. The class given is functional.
In test [6] the test system is Pseudomonas aeruginosa. Put plainly: Antimicrobial activity against Pseudomonas aeruginosa GP20KT21 harboring oprD gene after 18 hrs by agar dilution method. The class given is functional. In a few lines: as §2
Test [7] has as its system Pseudomonas aeruginosa. Put plainly: Antimicrobial activity against Pseudomonas aeruginosa GP37KT31 harboring oprD gene after 18 hrs by agar dilution method. The class given is functional. In a few lines:
as §2

In test [8] the test system is Pseudomonas aeruginosa. Put plainly: Antimicrobial activity against wild-type Pseudomonas aeruginosa GP62 after 18 hrs by agar dilution method. The class given is functional. In a few lines:
as §1

Test [9] concerns Pseudomonas aeruginosa. Kind of test: Antimicrobial activity against wild-type Pseudomonas aeruginosa GP37 after 18 hrs by agar dilution method. It counts as functional. In a few lines: as §1
The test system of test [10] is Pseudomonas aeruginosa. Put plainly: Antimicrobial activity against Pseudomonas aeruginosa GP61KT51 harboring oprD,mexAB-oprM gene after 18 hrs by agar dilution method. The class given is functional.
Test [11] deals with Pseudomonas aeruginosa. Put plainly: Antimicrobial activity against wild-type Pseudomonas aeruginosa GP61 after 18 hrs by agar dilution method. It counts as functional. In a few lines: as §1
Test [12] has as its system Pseudomonas aeruginosa. Put plainly: Antimicrobial activity against Pseudomonas aeruginosa GP4KT11 harboring oprD gene after 18 hrs by agar dilution method. The following applies: GP4KT11, 18 h.
Test [13] deals with Pseudomonas aeruginosa. Kind of test: Antimicrobial activity against Pseudomonas aeruginosa GP4KT111 harboring oprD,mexAB-oprM gene after 18 hrs by agar dilution method. It counts as functional.
Test [14] relates to Pseudomonas aeruginosa. Put plainly: Antimicrobial activity against Pseudomonas aeruginosa PAO1 IPM46 harboring oprD gene after 18 hrs by agar dilution method. It counts as functional.
Test [15] has as its system Pseudomonas aeruginosa. Put plainly: Antimicrobial activity against Pseudomonas aeruginosa PAO1 KTS harboring mexAB-oprM gene after 18 hrs by agar dilution method. It counts as functional. An outline of the steps:
as §2

For test [16], the system named is Pseudomonas aeruginosa. Kind of test: Antimicrobial activity against Pseudomonas aeruginosa GP62KT41 harboring oprD gene after 18 hrs by agar dilution method. It counts as functional. An outline of the steps: as §2
For test [17], the system named is Pseudomonas aeruginosa. Put plainly: Antimicrobial activity against wild-type Pseudomonas aeruginosa GP20 after 18 hrs by agar dilution method. The class given is functional. In a few lines:
as §1

In test [18] the test system is Pseudomonas aeruginosa. Kind of test: Antimicrobial activity against Pseudomonas aeruginosa GP4KT111 harboring oprD gene after 18 hrs by agar dilution method. The settings on record: GP4KT11. It counts as functional.

What is called MIC is the least concentration at which growth counts as inhibited. For the compound `CCN1CCN(C(=O)N[C@@H](C(=O)N[C@@H]2C(=O)N3[C@@H]2SC(C)(C)[C@@H]3C(=O)O)c2ccccc2)C(=O)C1=O` [PIPERACILLIN], the minimum inhibitory concentration (MIC) turned out to be 3.1 µg/mL (≈ 5.99 µM) against Pseudomonas aeruginosa [1] (PAO1, 18 h); 100 µg/mL (≈ 193 µM) in the test on Pseudomonas aeruginosa [2] (GP4, 18 h); 3.1 µg/mL (≈ 5.99 µM) with Pseudomonas aeruginosa [3]; 12.5 µg/mL (≈ 24.2 µM) against Pseudomonas aeruginosa [4] (PAO1 KTL1, 18 h); 12.5 µg/mL (≈ 24.2 µM) with Pseudomonas aeruginosa [5] (PAO1 SO20, 18 h); 100 µg/mL (≈ 193 µM) with Pseudomonas aeruginosa [6] (GP20KT21, 18 h). Moreover, the MIC in the test with Pseudomonas aeruginosa [7] (GP37KT31, 18 h) turned out to be 100 µg/mL (≈ 193 µM); in the test on Pseudomonas aeruginosa [8] (GP62, 18 h), 100 µg/mL (≈ 193 µM); against Pseudomonas aeruginosa [9] (GP37, 18 h), 100 µg/mL (≈ 193 µM); against Pseudomonas aeruginosa [10] (GP61KT51, 18 h) it was 12.5 µg/mL (≈ 24.2 µM); in the test with Pseudomonas aeruginosa [11] (GP61, 18 h), 3.1 µg/mL (≈ 5.99 µM); with Pseudomonas aeruginosa [12], 100 µg/mL (≈ 193 µM). The MIC with Pseudomonas aeruginosa [13] (GP4KT111, 18 h) was found to be 200 µg/mL (≈ 386 µM); with Pseudomonas aeruginosa [14] (PAO1 IPM46, 18 h), 3.1 µg/mL (≈ 5.99 µM); in the test with Pseudomonas aeruginosa [15], 12.5 µg/mL (≈ 24.2 µM); with Pseudomonas aeruginosa [16] (GP62KT41, 18 h), 100 µg/mL (≈ 193 µM); against Pseudomonas aeruginosa [17] (GP20, 18 h), 100 µg/mL (≈ 193 µM).
On to `C[C@@H](O)[C@H]1C(=O)N2C(C(=O)O)=C(S[C@@H]3CN[C@H](C(=O)N(C)C)C3)[C@H](C)[C@H]12` [MEROPENEM], for which the minimal inhibitory concentration (MIC) came out at 0.2 µg/mL (≈ 0.522 µM) against Pseudomonas aeruginosa [1] (PAO1, 18 h); 0.2 µg/mL (≈ 0.522 µM) in the test on Pseudomonas aeruginosa [2] (GP4, 18 h); 1.6 µg/mL (≈ 4.17 µM) with Pseudomonas aeruginosa [3]; 6.3 µg/mL (≈ 16.4 µM) against Pseudomonas aeruginosa [4] (PAO1 KTL1, 18 h); 1.6 µg/mL (≈ 4.17 µM) against Pseudomonas aeruginosa [5] (PAO1 SO20, 18 h); 3.1 µg/mL (≈ 8.08 µM) in the test on Pseudomonas aeruginosa [6] (GP20KT21, 18 h). For the same compound, the minimum inhibitory concentration (MIC) turned out to be 3.1 µg/mL (≈ 8.08 µM) in the test on Pseudomonas aeruginosa [7] (GP37KT31, 18 h); 0.2 µg/mL (≈ 0.522 µM) against Pseudomonas aeruginosa [8] (GP62, 18 h); 0.2 µg/mL (≈ 0.522 µM) in the test on Pseudomonas aeruginosa [9] (GP37, 18 h); 6.3 µg/mL (≈ 16.4 µM) against Pseudomonas aeruginosa [10] (GP61KT51, 18 h); 1.6 µg/mL (≈ 4.17 µM) in the test on Pseudomonas aeruginosa [11] (GP61, 18 h); 3.1 µg/mL (≈ 8.08 µM) with Pseudomonas aeruginosa [12]. Also, the MIC against Pseudomonas aeruginosa [13] (GP4KT111, 18 h) was 12.5 µg/mL (≈ 32.6 µM); in the test with Pseudomonas aeruginosa [14] (PAO1 IPM46, 18 h) it was 1.6 µg/mL (≈ 4.17 µM); in the test on Pseudomonas aeruginosa [15] it was 1.6 µg/mL (≈ 4.17 µM); against Pseudomonas aeruginosa [16] (GP62KT41, 18 h), 3.1 µg/mL (≈ 8.08 µM); in the test with Pseudomonas aeruginosa [17] (GP20, 18 h) it was 0.2 µg/mL (≈ 0.522 µM).
On to GENTAMICIN, for which the MIC with Pseudomonas aeruginosa [1] came to 1.6 µg/mL; against Pseudomonas aeruginosa [2] it was 100 µg/mL; against Pseudomonas aeruginosa [3] it was 1.6 µg/mL; in the test on Pseudomonas aeruginosa [4], 1.6 µg/mL; with Pseudomonas aeruginosa [5], 1.6 µg/mL; in the test on Pseudomonas aeruginosa [6], 3.1 µg/mL. Moreover, the MIC in the test on Pseudomonas aeruginosa [7] came to 100 µg/mL; against Pseudomonas aeruginosa [8] it was 1.6 µg/mL; in the test with Pseudomonas aeruginosa [9], 100 µg/mL; against Pseudomonas aeruginosa [10], 1.6 µg/mL; in the test with Pseudomonas aeruginosa [11], 1.6 µg/mL; in the test with Pseudomonas aeruginosa [13], 100 µg/mL. Further, the minimum inhibitory concentration (MIC) is 1.6 µg/mL in the test with Pseudomonas aeruginosa [14]; 100 µg/mL against Pseudomonas aeruginosa [18]; 1.6 µg/mL with Pseudomonas aeruginosa [15]; 1.6 µg/mL in the test on Pseudomonas aeruginosa [16]; 3.1 µg/mL with Pseudomonas aeruginosa [17].
On to `CC1COc2c(N3CCN(C)CC3)c(F)cc3c(=O)c(C(=O)O)cn1c23` (stereo not drawn) [OFLOXACIN], for which the MIC came to 0.8 µg/mL (≈ 2.21 µM) against Pseudomonas aeruginosa [1] (PAO1, 18 h); 1.6 µg/mL (≈ 4.43 µM) with Pseudomonas aeruginosa [2] (GP4, 18 h); 0.8 µg/mL (≈ 2.21 µM) against Pseudomonas aeruginosa [3]; 3.1 µg/mL (≈ 8.58 µM) in the test with Pseudomonas aeruginosa [4] (PAO1 KTL1, 18 h); 3.1 µg/mL (≈ 8.58 µM) in the test with Pseudomonas aeruginosa [5] (PAO1 SO20, 18 h); 1.6 µg/mL (≈ 4.43 µM) against Pseudomonas aeruginosa [6] (GP20KT21, 18 h). For the same compound, the minimum inhibitory concentration (MIC) against Pseudomonas aeruginosa [7] (GP37KT31, 18 h) was 1.6 µg/mL (≈ 4.43 µM); against Pseudomonas aeruginosa [8] (GP62, 18 h), 1.6 µg/mL (≈ 4.43 µM); with Pseudomonas aeruginosa [9] (GP37, 18 h) it was 1.6 µg/mL (≈ 4.43 µM); with Pseudomonas aeruginosa [10] (GP61KT51, 18 h), 6.3 µg/mL (≈ 17.4 µM); in the test on Pseudomonas aeruginosa [11] (GP61, 18 h) it was 1.6 µg/mL (≈ 4.43 µM); against Pseudomonas aeruginosa [12], 1.6 µg/mL (≈ 4.43 µM). In addition, the MIC stood at 6.3 µg/mL (≈ 17.4 µM) against Pseudomonas aeruginosa [13] (GP4KT111, 18 h); 0.8 µg/mL (≈ 2.21 µM) in the test with Pseudomonas aeruginosa [14] (PAO1 IPM46, 18 h); 3.1 µg/mL (≈ 8.58 µM) in the test with Pseudomonas aeruginosa [15]; 1.6 µg/mL (≈ 4.43 µM) in the test on Pseudomonas aeruginosa [16] (GP62KT41, 18 h); 1.6 µg/mL (≈ 4.43 µM) against Pseudomonas aeruginosa [17] (GP20, 18 h).

Source of the values: ChEMBL document CHEMBL1275521, “Fluoroquinolone enhances the mutation frequency for meropenem-selected carbapenem resistance in Pseudomonas aeruginosa, but use of the high-potency drug doripenem inhibits mutant formation” (2008).
